{
  "source": "the M2OR odorant receptor database",
  "data": [
    {"molecular_target": "T1, UniProt Q8VGQ3", "T1 sequence (whole entry)": "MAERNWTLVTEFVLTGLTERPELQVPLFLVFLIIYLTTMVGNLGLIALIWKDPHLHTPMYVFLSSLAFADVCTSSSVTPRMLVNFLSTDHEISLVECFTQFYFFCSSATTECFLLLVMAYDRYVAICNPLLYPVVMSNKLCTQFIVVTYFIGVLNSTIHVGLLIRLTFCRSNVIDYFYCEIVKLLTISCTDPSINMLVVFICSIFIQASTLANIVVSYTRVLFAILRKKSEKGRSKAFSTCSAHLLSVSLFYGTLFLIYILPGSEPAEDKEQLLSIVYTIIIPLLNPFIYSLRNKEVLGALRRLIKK", "conditions": "stereoisomer not certain", "in_short": "(§1)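 Transient luciferase assays in mammalian cell lines were common, though methods varied by source. The values come from published papers and their supplementary material, with extra details from the original authors when needed. Responsive refers to a measured signal the original authors judged statistically different from baseline, and non-responsive (inactive) to the remainder.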", "values": [
      {"smiles": "CCCCCCCCC(=O)O", "odorant receptor agonist call": "inactive"},
      {"smiles": "CCCCC(=O)O", "odorant receptor agonist call": "inactive"},
      {"smiles": "CC(C)=CCCC(C)CCO", "note": "(centres undefined)", "odorant receptor agonist call": "inactive"},
      {"smiles": "CCCCCCCCCO", "odorant receptor agonist call": "inactive"},
      {"smiles": "CCCCCCCC(C)=O", "odorant receptor agonist call": "inactive"},
      {"smiles": "O=C1Cc2ccccc2O1", "odorant receptor agonist call": "inactive"},
      {"smiles": "CCCC(=O)C(C)=O", "odorant receptor agonist call": "inactive"},
      {"smiles": "CC(=O)OCC=C(C)C", "odorant receptor agonist call": "inactive"},
      {"smiles": "CCCCCC=O", "odorant receptor agonist call": "inactive"},
      {"smiles": "CC(=O)Oc1ccccc1", "odorant receptor agonist call": "inactive"},
      {"smiles": "COc1cc(C(=O)O)ccc1O", "odorant receptor agonist call": "inactive"},
      {"smiles": "CCCCCC(=O)CC", "odorant receptor agonist call": "inactive"},
      {"smiles": "CCCCCCCCCS", "odorant receptor agonist call": "inactive"},
      {"smiles": "CCCCCCO", "odorant receptor agonist call": "inactive"},
      {"smiles": "CCOC(=O)C(C)C", "odorant receptor agonist call": "inactive"},
      {"smiles": "c1ccccc1", "odorant receptor agonist call": "inactive"},
      {"smiles": "CCCCCCOC(C)=O", "odorant receptor agonist call": "inactive"},
      {"smiles": "CCC(=O)O", "odorant receptor agonist call": "inactive"},
      {"smiles": "CCCCCCCCS", "odorant receptor agonist call": "inactive"},
      {"smiles": "C=C(C)C1CCC(C)C(=O)C1", "note": "(centres undefined)", "odorant receptor agonist call": "active"},
      {"smiles": "O=C(c1ccccc1)c1ccccc1", "odorant receptor agonist call": "inactive"},
      {"smiles": "CCCCC(=O)CC", "odorant receptor agonist call": "inactive"},
      {"smiles": "CCCCC(C)=O", "odorant receptor agonist call": "inactive"},
      {"smiles": "CCCCCCCCCC(=O)[O-].[H+]", "odorant receptor agonist call": "inactive"},
      {"smiles": "CCCCOC=O", "odorant receptor agonist call": "inactive"},
      {"smiles": "CCCCCCCCCCO", "odorant receptor agonist call": "inactive"},
      {"smiles": "CCCCCCCCO", "odorant receptor agonist call": "inactive"},
      {"smiles": "CCCCCC1=C(C)CCC1=O", "odorant receptor agonist call": "inactive"},
      {"smiles": "C=CCOC(=O)CCCCCC", "odorant receptor agonist call": "inactive"},
      {"smiles": "CCCCCCCO", "odorant receptor agonist call": "inactive"},
      {"smiles": "CC(C)=CCCC(C)=CCO", "odorant receptor agonist call": "inactive"},
      {"smiles": "CCC(=O)C(=O)CC", "odorant receptor agonist call": "inactive"}
    ]},
    {"molecular_target": "T2, UniProt Q8VGT4", "T2 sequence (whole entry)": "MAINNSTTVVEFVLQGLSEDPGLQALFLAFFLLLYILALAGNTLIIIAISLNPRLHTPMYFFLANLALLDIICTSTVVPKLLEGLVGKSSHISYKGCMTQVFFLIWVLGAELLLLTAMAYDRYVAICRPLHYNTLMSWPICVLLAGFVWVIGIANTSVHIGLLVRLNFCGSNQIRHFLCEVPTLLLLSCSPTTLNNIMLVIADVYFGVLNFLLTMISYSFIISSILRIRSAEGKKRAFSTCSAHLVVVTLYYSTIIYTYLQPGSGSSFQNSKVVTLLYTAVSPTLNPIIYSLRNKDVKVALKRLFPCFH", "conditions": "stereoisomer not certain", "in_short": "as §1", "values": [
      {"smiles": "CCCCCCCCC(=O)O", "odorant receptor agonist call": "inactive"},
      {"smiles": "CCCCC(=O)O", "odorant receptor agonist call": "inactive"},
      {"smiles": "CC(C)=CCCC(C)CCO", "note": "(centres undefined)", "odorant receptor agonist call": "inactive"},
      {"smiles": "CCCCCCCCCO", "odorant receptor agonist call": "inactive"},
      {"smiles": "CCCCCCCC(C)=O", "odorant receptor agonist call": "inactive"},
      {"smiles": "O=C1Cc2ccccc2O1", "odorant receptor agonist call": "inactive"},
      {"smiles": "CCCC(=O)C(C)=O", "odorant receptor agonist call": "inactive"},
      {"smiles": "CC(=O)OCC=C(C)C", "odorant receptor agonist call": "inactive"},
      {"smiles": "CCCCCC=O", "odorant receptor agonist call": "inactive"},
      {"smiles": "CC(=O)Oc1ccccc1", "odorant receptor agonist call": "inactive"},
      {"smiles": "COc1cc(C(=O)O)ccc1O", "odorant receptor agonist call": "inactive"},
      {"smiles": "CCCCCC(=O)CC", "odorant receptor agonist call": "inactive"},
      {"smiles": "CCCCCCCCCS", "odorant receptor agonist call": "inactive"},
      {"smiles": "CCCCCCO", "odorant receptor agonist call": "inactive"},
      {"smiles": "CCOC(=O)C(C)C", "odorant receptor agonist call": "inactive"},
      {"smiles": "c1ccccc1", "odorant receptor agonist call": "inactive"},
      {"smiles": "CCCCCCOC(C)=O", "odorant receptor agonist call": "inactive"},
      {"smiles": "CCC(=O)O", "odorant receptor agonist call": "inactive"},
      {"smiles": "CCCCCCCCS", "odorant receptor agonist call": "inactive"},
      {"smiles": "C=C(C)C1CCC(C)C(=O)C1", "note": "(centres undefined)", "odorant receptor agonist call": "inactive"},
      {"smiles": "O=C(c1ccccc1)c1ccccc1", "odorant receptor agonist call": "inactive"},
      {"smiles": "CCCCC(=O)CC", "odorant receptor agonist call": "inactive"},
      {"smiles": "CCCCC(C)=O", "odorant receptor agonist call": "inactive"},
      {"smiles": "CCCCCCCCCC(=O)[O-].[H+]", "odorant receptor agonist call": "inactive"},
      {"smiles": "CCCCOC=O", "odorant receptor agonist call": "inactive"},
      {"smiles": "CCCCCCCCCCO", "odorant receptor agonist call": "inactive"},
      {"smiles": "CCCCCCCCO", "odorant receptor agonist call": "inactive"},
      {"smiles": "CCCCCC1=C(C)CCC1=O", "odorant receptor agonist call": "inactive"},
      {"smiles": "C=CCOC(=O)CCCCCC", "odorant receptor agonist call": "inactive"},
      {"smiles": "CCCCCCCO", "odorant receptor agonist call": "inactive"},
      {"smiles": "CC(C)=CCCC(C)=CCO", "odorant receptor agonist call": "inactive"},
      {"smiles": "CCC(=O)C(=O)CC", "odorant receptor agonist call": "inactive"}
    ]}
  ]
}
